Data published in publication PMC3273716 (European Journal of Medicinal Chemistry, 2011).
Where two headings read alike, the source gives them in different places.

Tested on: P. carinii
Assay: ATP bioassay, anti-Pneumocystis activity
Type: cell-based, Pneumocystis carinii
Conditions: for IC50: Pneumocystis carinii
How it was run: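 Rat-lung P. carinii (male CD rats, methylprednisolone-immunosuppressed), cryopreserved, thawed, held at 5 × 10^7 nuclei/ml in RPMI-1640 + 20% calf serum, 37 °C, 5% CO2. Screen at 100 µg/ml; titrated if ATP fell ≥50%. Luciferin-luciferase ATP at 6, 24, 48, 72 h. Triplicate wells, 3 assays, 2 batches. Ampicillin 10 µg/ml and pentamidine 1 µg/ml controls. IC50: linear regression, % ATP decrease vs log concentration.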

[1] = 72 h, read-out: IC50 (µg/ml) ± SD for P. carinii

| SMILES | IC50 [1] [µg/mL] | IC50 (read-out: Activity ranking) [µg/mL] | Activity ranking (ranking based on IC50 in µg/ml) | IC50 (72 h) [µM] |
| --- | --- | --- | --- | --- |
| CN(CCOc1ccc(C(=N)N)cc1)CCOc1ccc(C(=N)N)cc1.Cl.Cl [compound 1, 1,5-Bis(4-amidinophenoxy)-N-methyl-3-azapentane trihydrochloride] | 0.82 ± 0.44 | 0.1 to 0.99 | – | – |
| COc1cc(C(=N)N)ccc1OCCN(C)CCOc1ccc(C(=N)N)cc1OC.Cl.Cl [compound 2, 1,5-Bis(4-amidino-2-methoxyphenoxy)-N-methyl-3-azapentane] | 2.1 ± 1.24 | 1 to 9.99 | – | – |
| COc1cc(C(=N)N)cc(OC)c1OCCN(C)CCOc1c(OC)cc(C(=N)N)cc1OC.Cl.Cl [compound 3, 1,5-Bis(4-amidino-2,6-dimethoxyphenoxy)-N-methyl-3-azapentane trihydrochloride] | 45.2 ± 16.9 | 10 to 49.9 | – | – |
| CN(CCCCCN(C)c1ccc(C(=N)N)cc1)c1ccc(C(=N)N)cc1.Cl.Cl [compound 4] | 1.02 ± 0.51 | 1 to 9.99 | – | – |
| Cl.Cl.N=C(N)c1ccc(NCCOCCNc2ccc(C(=N)N)cc2)cc1 [compound 5] | 0.47 ± 0.09 | 0.1 to 0.99 | – | – |
| Cl.Cl.N=C(N)c1ccc(OCCOCCOc2ccc(C(=N)N)cc2)cc1 [compound 6] | 0.96 ± 0.32 | 0.1 to 0.99 | – | – |
| COc1cc(C(=N)N)ccc1OCCOCCOc1ccc(C(=N)N)cc1OC.Cl.Cl [compound 7, 1,5-Bis(4-amidino-2-methoxyphenoxy)-3-oxapentane dihydrochloride] | 2 ± 1.65 | 1 to 9.99 | – | – |
| COc1cc(C(=N)N)cc(OC)c1OCCOCCOc1c(OC)cc(C(=N)N)cc1OC.Cl.Cl [compound 8, 1,5-Bis(4-amidino-2,6-dimethoxyphenoxy)-3-oxapentane dihydrochloride] | 7.66 ± 1.67 | 1 to 9.99 | – | – |
| COc1cc(C(=N)N)cc(OC)c1OCCCCCOc1c(OC)cc(C(=N)N)cc1OC.Cl.Cl [compound 9, 1,5-Bis(4-amidino-2,6-dimethoxyphenoxy)pentane dihydrochloride] | 1.68 ± 0.37 | 1 to 9.99 | – | – |
| Cl.Cl.N=C(N)c1ccc(OCCSCCOc2ccc(C(=N)N)cc2)cc1 [compound 10, 1,5-Bis(4-amidinophenoxy)-3-thiapentane dihydrochloride] | 0.52 ± 0.04 | 0.1 to 0.99 | – | – |
| Cl.Cl.N=C(N)c1ccc(OCCN(CCOc2ccc(C(=N)N)cc2)S(=O)(=O)c2ccccc2)cc1 [compound 11, N,N-Bis[2(4-amidinophenoxy)ethyl]benzenesulfonamide dihydrochloride] | 0.81 ± 0.12 | 0.1 to 0.99 | marked | – |
| COc1cc(C(=N)N)ccc1OCCN(CCOc1ccc(C(=N)N)cc1OC)S(=O)(=O)c1ccccc1.Cl.Cl [compound 12, N,N-Bis[2(4-amidino-2-methoxyphenoxy)ethyl]benzenesulfonamide dihydrochloride] | 1.8 ± 0.76 | 1 to 9.99 | – | – |
| COc1cc(C(=N)N)cc(OC)c1OCCN(CCOc1c(OC)cc(C(=N)N)cc1OC)S(=O)(=O)c1ccccc1.Cl.Cl [compound 13, N,N-Bis[2(4-amidino-2,6-dimethoxyphenoxy)ethyl]-benzenesulfonamide] | 3.13 ± 0.99 | 1 to 9.99 | – | – |
| COc1cc(C(=N)N)ccc1OCCN(CCOc1ccc(C(=N)N)cc1OC)S(=O)(=O)c1ccc(NC(C)=O)cc1.Cl.Cl [compound 15, N,N-Bis[2(4-amidino-2-methoxyphenoxy)ethyl]-4-acetamidobenzenesulfonamide] | 2.59 ± 0.83 | 1 to 9.99 | – | – |
| COc1cc(C(=N)N)cc(OC)c1OCCN(CCOc1c(OC)cc(C(=N)N)cc1OC)S(=O)(=O)c1ccc(N)cc1.Cl.Cl [compound 16] | 3.24 ± 0.88 | 1 to 9.99 | – | – |
| Cl.Cl.N=C(N)c1ccc(C(=O)NCCCNC(=O)c2ccc(C(=N)N)cc2)cc1 [compound 17, N,N’-Propane-1,3-diylbis(4-amidinobenzamide) dihydrochloride] | 1.53 ± 0.9 | 1 to 9.99 | – | – |
| Cl.Cl.N=C(N)c1ccc(C(=O)NCCCCNC(=O)c2ccc(C(=N)N)cc2)cc1 [compound 18, N,N’-Butane-1,4-diylbis(4-amidinobenzamide) dihydrochloride] | 1.85 ± 0.01 | 1 to 9.99 | – | – |
| Cl.Cl.N=C(N)c1ccc(C(=O)NCCCCCNC(=O)c2ccc(C(=N)N)cc2)cc1 [compound 19, N,N’-Pentane-1,5-diylbis(4-amidinobenzamide) dihydrochloride] | 7.4 ± 0.22 | 1 to 9.99 | – | – |
| Cl.Cl.N=C(N)c1ccc(C(=O)NCCCCCCNC(=O)c2ccc(C(=N)N)cc2)cc1 [compound 20, N,N’-Hexane-1,6-diylbis(4-amidinobenzamide) dihydrochloride] | 4.9 ± 1.2 | 1 to 9.99 | – | – |
| N=C(N)c1ccc(OCCCCCOc2ccc(C(=N)N)cc2)cc1 [pentamidine, reference compound] | 0.3 | – | – | 0.5 |
